Data taken from ChEMBL document CHEMBL1821697, “Design and synthesis of brain penetrant selective JNK inhibitors with improved pharmacokinetic properties for the prevention of neurodegeneration” (Bioorg Med Chem Lett, 2011).

Key:
Cortical neurone = test: Neuroprotective activity in human cerebral cortical neurons assessed as reversal of amyloid beta-induced neuronal damage after 2 to 3 days; type: functional
How it was run: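 Human cortical neurons were exposed to amyloid-β in a neurotoxicity assay. Neuroprotection by the inhibitor was expressed as an EC50.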

[1] = target: Tyrosine-protein kinase Lck (Homo sapiens) (UniProt P06239); test: Inhibition of LCK at 10 uM
[2] = Apparent permeability from apical to basolateral side of MDCK2 cells at 5 uM after 120 mins by LC/MS/MS method; type: ADME, cell-based, Canis lupus familiaris, MDCK-II; settings: dog, MDCK
[3] = target: Insulin receptor (Homo sapiens) (UniProt P06213); test: Inhibition of INSR at 10 uM
[4] = target: T1, Mitogen-activated protein kinase 10 (Homo sapiens, UniProt P53779); test: Inhibition of recombinant JNK3 using ser73 of c-jun as substrate preincubated for 15 mins measured after 60 mins by TR-FRET assay
How it was run: (§1)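 Recombinant JNK enzyme assay run at 10 µM ATP. IC50 values are means of at least three experiments.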

[5] = target: Serine/threonine-protein kinase Chk1 (Homo sapiens) (UniProt O14757); test: Inhibition of CHEK1 at 10 uM
[6] = Ratio of drug level in brain to plasma in mouse at 1 mg/kg, iv; type: ADME, organism-based; design: dose 1 mg/kg, route intravenous; settings: read-out: BPR
How it was run: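 Single intravenous dose of 1 mg/kg in mice. Brain exposure was reported as brain AUC (ng h/mL), together with the brain-to-plasma ratio.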

[7] = target: Tyrosine-protein kinase ABL1 (Homo sapiens) (UniProt P00519); test: Inhibition of Abl1 at 10 uM
[8] = target: Protein kinase C beta type (Homo sapiens) (UniProt P05771); test: Inhibition of PRKCB1 at 10 uM
[9] = target: Dual specificity protein kinase CLK1 (Homo sapiens) (UniProt P49759); test: Inhibition of CLK1 at 10 uM
[10] = target: Mitogen-activated protein kinase 14 (Homo sapiens, UniProt Q16539); test: Inhibition of recombinant p38alpha Thr69/71 of ATF-2 as substrate preincubated for 15 mins measured after 60 mins by TR-FRET assay
[11] = target: T2, Mitogen-activated protein kinase 1 (Homo sapiens, UniProt P28482); test: Inhibition of recombinant ERK2 using Ser383 of Elk-1 as substrate preincubated for 15 mins measured after 60 mins by TR-FRET assay
[12] = target: cAMP-dependent protein kinase catalytic subunit alpha (Homo sapiens) (UniProt P17612); test: Inhibition of PRKACA at 10 uM
[13] = tested on: RAF proto-oncogene serine/threonine-protein kinase (Homo sapiens), P04049 [Y340D,Y341D]; test: Inhibition of c-Raf Y340D Y341D mutant at 10 uM using 100 uM of ATP
[14] = Oxidative metabolic stability in mouse liver microsomes assessed as compound remaining at 1 uM after 30 mins; type: ADME, Microsome; settings: read-out: Stability
How it was run: (§2)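 Test compound was incubated with mouse, rat or human liver microsomes for 30 min. The read-out is percent of parent compound remaining.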

[15] = target: Receptor-type tyrosine-protein kinase FLT3 (Homo sapiens) (UniProt P36888); test: Inhibition of FLT3 at 10 uM
[16] = target: T2, Mitogen-activated protein kinase 1; test: Inhibition of ERK2 at 10 uM
[17] = target: Tyrosine-protein kinase SYK (Homo sapiens) (UniProt P43405); test: Inhibition of SYK at 10 uM
[18] = target: Leucine-rich repeat serine/threonine-protein kinase 2 (Homo sapiens) (UniProt Q5S007); test: Inhibition of LRRK2 at 10 uM
[19] = target: Mitogen-activated protein kinase 9 (Homo sapiens, UniProt P45984); test: Inhibition of recombinant JNK2 using ser73 of c-jun as substrate preincubated for 15 mins measured after 60 mins by TR-FRET assay; how it was run: as §1
[20] = Half life in rat at 1 mg/kg, iv; type: ADME, organism-based; design: dose 1 mg/kg, route intravenous; settings: in vivo
How it was run: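 Rats were given a single intravenous dose of 1 mg/kg. Half-life is reported in min, together with clearance (mL/h/kg).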

[21] = Oxidative metabolic stability in rat liver microsomes assessed as compound remaining at 1 uM after 30 mins; type: ADME, Microsome; settings: read-out: Stability; how it was run: as §2
[22] = target: Platelet-derived growth factor receptor alpha (Homo sapiens) (UniProt P16234); test: Inhibition of PDGFRA at 10 uM
[23] = target: Serine/threonine-protein kinase PLK3 (Homo sapiens) (UniProt Q9H4B4); test: Inhibition of PLK3 at 10 uM
[24] = target: Dual specificity tyrosine-phosphorylation-regulated kinase 1B (Homo sapiens) (UniProt Q9Y463); test: Inhibition of DYRK1B at 10 uM
[25] = target: Protein-tyrosine kinase 2-beta (Homo sapiens) (UniProt Q14289); test: Inhibition of PTK2B at 10 uM
[26] = target: Rho-associated protein kinase 2 (Homo sapiens) (UniProt O75116); test: Inhibition of ROCK2 at 10 uM
MDR1 = test: Efflux ratio of permeability across MDCK2 expressing MDR1 at 5 uM after 120 mins by LC/MS/MS method; type: ADME, Canis lupus familiaris, MDCK-II; settings: dog, MDCK-MDR1
[27] = target: Serine/threonine-protein kinase PLK1 (Homo sapiens) (UniProt P53350); test: Inhibition of PLK1 at 10 uM
[28] = AUC in mouse brain at 1 mg/kg, iv; type: ADME, organism-based; design: dose 1 mg/kg, route intravenous
How it was run: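 Mice were dosed intravenously at 1 mg/kg. Brain exposure was expressed as AUC (ng h/mL) alongside the brain/plasma ratio.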

[29] = target: T1, Mitogen-activated protein kinase 10; test: Inhibition of JNK3 at 10 uM using 100 uM of ATP
[30] = target: Aurora kinase A (Homo sapiens) (UniProt O14965); test: Inhibition of AURKA at 10 uM
[31] = target: Mitogen-activated protein kinase 8 (Homo sapiens, UniProt P45983); test: Inhibition of recombinant JNK1 using ser73 of c-jun as substrate preincubated for 15 mins measured after 60 mins by TR-FRET assay; how it was run: as §1
[32] = target: Cyclin-dependent kinase 5/CDK5 activator 1 (Homo sapiens) (UniProt Q00535+Q15078); test: Inhibition of CDK5/P25 at 10 uM; type: protein-complex assay
[33] = target: Serine/threonine-protein kinase MARK2 (Homo sapiens) (UniProt Q7KZI7); test: Inhibition of MARK2 at 10 uM
[34] = target: Calcium/calmodulin-dependent protein kinase type II subunit alpha (Homo sapiens) (UniProt Q9UQM7); test: Inhibition of CAMK2A at 10 uM
[35] = target: Cyclin-dependent kinase 2/cyclin A (Homo sapiens) (UniProt P24941+P20248+P78396); test: Inhibition of CDK2/Cyclin A at 10 uM; type: protein-complex assay
[36] = target: Macrophage colony-stimulating factor 1 receptor (Homo sapiens) (UniProt P07333); test: Inhibition of CSF1R at 10 uM
[37] = target: Glycogen synthase kinase-3 beta (Homo sapiens) (UniProt P49841); test: Inhibition of GSK3-beta at 10 uM
[38] = Oxidative metabolic stability in human liver microsomes assessed as compound remaining at 1 uM after 30 mins; type: ADME, Microsome; settings: read-out: Stability; how it was run: as §2
Rattus norvegicus [39] = test: Oral bioavailability in rat at 2 mg/kg; type: ADME, organism-based; settings: in vivo
How it was run: (§3)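 Rats received an oral dose of 2 mg/kg. Plasma AUC is reported in nmol h/mL. Oral bioavailability (F%) was calculated against a 1 mg/kg intravenous dose.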

[40] = target: PI3-kinase p110-alpha/p85-alpha (Homo sapiens) (UniProt P27986+P42336); test: Inhibition of PIK3CA/PIK3R1 at 10 uM; type: protein-complex assay
[41] = target: Serine/threonine-protein kinase PAK 4 (Homo sapiens) (UniProt O96013); test: Inhibition of PAK4 at 10 uM
[42] = target: Proto-oncogene tyrosine-protein kinase receptor Ret (Homo sapiens) (UniProt P07949); test: Inhibition of RET at 10 uM
[43] = target: Serine/threonine-protein kinase PLK2 (Homo sapiens) (UniProt Q9NYY3); test: Inhibition of PLK2 at 10 uM
[44] = target: Receptor tyrosine-protein kinase erbB-4 (Homo sapiens) (UniProt Q15303); test: Inhibition of ERBB4 at 10 uM
[45] = target: Serine/threonine-protein kinase 3 (Homo sapiens) (UniProt Q13188); test: Inhibition of STK3 at 10 uM
[46] = target: Receptor-interacting serine/threonine-protein kinase 2 (Homo sapiens) (UniProt O43353); test: Inhibition of RIPK2 at 10 uM
[47] = target: Cyclin-dependent kinase 1/cyclin B1 (Homo sapiens) (UniProt P06493+P14635); test: Inhibition of CDK1/Cyclin B1 at 10 uM; type: protein-complex assay
[48] = target: Tyrosine-protein kinase JAK1 (Homo sapiens) (UniProt P23458); test: Inhibition of JAK1 at 10 uM
Rattus norvegicus [49] = test: AUC in rat at 2 mg/kg, po; type: ADME, organism-based, Plasma; design: dose 2 mg/kg, route oral; settings: in vivo; how it was run: as §3
[50] = target: RAC-alpha serine/threonine-protein kinase (Homo sapiens) (UniProt P31749); test: Inhibition of AKT1 at 10 uM

T2 sequence (P28482 whole entry): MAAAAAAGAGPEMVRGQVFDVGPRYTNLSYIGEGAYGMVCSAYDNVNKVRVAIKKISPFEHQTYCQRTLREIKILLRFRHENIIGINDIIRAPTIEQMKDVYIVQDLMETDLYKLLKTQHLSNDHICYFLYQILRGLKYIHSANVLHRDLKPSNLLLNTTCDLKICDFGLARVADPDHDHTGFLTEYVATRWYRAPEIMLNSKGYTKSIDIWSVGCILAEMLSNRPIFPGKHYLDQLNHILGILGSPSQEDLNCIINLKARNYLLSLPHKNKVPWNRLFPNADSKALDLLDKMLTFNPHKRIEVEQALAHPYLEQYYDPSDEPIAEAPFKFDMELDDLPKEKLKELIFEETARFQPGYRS
T1 sequence (P53779 whole entry): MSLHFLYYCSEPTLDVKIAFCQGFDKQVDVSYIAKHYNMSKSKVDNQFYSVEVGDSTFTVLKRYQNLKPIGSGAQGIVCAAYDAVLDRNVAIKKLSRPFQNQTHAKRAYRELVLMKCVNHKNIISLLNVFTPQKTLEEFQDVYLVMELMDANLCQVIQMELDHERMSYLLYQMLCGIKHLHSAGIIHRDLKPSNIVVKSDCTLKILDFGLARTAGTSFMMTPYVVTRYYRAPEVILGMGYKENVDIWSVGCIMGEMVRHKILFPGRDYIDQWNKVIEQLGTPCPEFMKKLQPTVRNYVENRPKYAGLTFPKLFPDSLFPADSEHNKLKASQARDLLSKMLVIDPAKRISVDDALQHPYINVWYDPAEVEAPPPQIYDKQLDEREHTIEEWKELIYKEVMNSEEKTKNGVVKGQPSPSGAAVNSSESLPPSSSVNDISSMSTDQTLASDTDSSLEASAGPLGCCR
Protein-tyrosine kinase 2-beta (Homo sapiens), sequence (Q14289 whole entry, looked up): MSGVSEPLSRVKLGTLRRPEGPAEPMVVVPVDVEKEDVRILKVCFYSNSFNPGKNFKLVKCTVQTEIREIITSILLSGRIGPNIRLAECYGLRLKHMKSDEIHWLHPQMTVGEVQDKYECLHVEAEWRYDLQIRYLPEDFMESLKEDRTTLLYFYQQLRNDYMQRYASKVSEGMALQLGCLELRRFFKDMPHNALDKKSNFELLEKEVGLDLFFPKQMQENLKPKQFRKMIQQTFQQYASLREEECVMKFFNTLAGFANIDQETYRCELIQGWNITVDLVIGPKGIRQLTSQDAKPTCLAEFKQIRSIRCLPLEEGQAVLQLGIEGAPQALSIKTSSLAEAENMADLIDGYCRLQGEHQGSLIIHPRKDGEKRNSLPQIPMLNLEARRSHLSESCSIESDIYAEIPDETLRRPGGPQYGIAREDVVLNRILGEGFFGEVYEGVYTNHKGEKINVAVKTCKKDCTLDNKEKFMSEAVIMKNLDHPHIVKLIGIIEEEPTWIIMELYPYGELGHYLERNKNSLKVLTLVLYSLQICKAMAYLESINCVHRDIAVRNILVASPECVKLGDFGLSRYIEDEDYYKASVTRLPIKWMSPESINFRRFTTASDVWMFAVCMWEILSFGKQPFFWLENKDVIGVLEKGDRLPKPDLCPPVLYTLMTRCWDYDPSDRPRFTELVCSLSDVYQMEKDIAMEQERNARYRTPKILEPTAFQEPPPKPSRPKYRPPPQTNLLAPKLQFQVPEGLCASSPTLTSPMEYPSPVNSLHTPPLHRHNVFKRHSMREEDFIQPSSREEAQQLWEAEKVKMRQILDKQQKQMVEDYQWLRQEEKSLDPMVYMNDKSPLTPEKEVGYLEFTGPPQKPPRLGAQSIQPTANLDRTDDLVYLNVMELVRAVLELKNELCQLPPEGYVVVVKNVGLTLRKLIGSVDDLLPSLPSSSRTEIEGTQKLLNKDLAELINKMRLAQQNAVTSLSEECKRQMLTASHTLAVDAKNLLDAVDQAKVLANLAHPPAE
Glycogen synthase kinase-3 beta (Homo sapiens), sequence (P49841 whole entry, looked up): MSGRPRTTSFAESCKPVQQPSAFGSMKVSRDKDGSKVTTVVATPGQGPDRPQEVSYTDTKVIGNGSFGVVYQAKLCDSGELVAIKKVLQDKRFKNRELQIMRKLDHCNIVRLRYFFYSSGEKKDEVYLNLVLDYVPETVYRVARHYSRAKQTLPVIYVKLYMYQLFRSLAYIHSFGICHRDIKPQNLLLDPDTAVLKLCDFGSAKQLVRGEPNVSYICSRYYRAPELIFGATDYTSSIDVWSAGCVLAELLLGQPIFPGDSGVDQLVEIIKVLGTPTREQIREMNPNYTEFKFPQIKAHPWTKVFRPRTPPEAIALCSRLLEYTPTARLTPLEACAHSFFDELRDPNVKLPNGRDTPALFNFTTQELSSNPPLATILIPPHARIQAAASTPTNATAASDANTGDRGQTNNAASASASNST
Serine/threonine-protein kinase MARK2 (Homo sapiens), sequence (Q7KZI7 whole entry): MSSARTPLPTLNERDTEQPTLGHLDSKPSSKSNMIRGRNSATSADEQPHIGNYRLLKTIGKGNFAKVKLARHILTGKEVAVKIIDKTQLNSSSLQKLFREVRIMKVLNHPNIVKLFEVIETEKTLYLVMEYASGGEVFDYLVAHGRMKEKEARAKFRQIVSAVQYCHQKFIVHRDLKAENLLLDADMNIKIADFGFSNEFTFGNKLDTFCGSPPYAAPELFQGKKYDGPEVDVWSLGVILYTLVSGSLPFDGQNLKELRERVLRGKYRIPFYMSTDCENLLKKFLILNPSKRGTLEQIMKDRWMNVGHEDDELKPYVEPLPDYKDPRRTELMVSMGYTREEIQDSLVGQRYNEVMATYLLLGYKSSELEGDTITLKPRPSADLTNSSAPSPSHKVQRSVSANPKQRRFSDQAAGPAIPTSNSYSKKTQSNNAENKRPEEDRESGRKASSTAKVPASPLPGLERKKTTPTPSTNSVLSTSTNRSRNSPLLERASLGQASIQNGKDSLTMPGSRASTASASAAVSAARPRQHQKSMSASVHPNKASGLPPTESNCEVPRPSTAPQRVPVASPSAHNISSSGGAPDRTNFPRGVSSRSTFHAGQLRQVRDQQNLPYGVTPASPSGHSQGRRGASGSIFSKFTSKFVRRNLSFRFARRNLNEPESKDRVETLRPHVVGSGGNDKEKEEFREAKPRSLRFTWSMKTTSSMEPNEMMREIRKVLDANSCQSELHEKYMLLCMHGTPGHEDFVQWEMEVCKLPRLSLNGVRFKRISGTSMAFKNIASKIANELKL
Receptor tyrosine-protein kinase erbB-4 (Homo sapiens), sequence (Q15303 whole entry): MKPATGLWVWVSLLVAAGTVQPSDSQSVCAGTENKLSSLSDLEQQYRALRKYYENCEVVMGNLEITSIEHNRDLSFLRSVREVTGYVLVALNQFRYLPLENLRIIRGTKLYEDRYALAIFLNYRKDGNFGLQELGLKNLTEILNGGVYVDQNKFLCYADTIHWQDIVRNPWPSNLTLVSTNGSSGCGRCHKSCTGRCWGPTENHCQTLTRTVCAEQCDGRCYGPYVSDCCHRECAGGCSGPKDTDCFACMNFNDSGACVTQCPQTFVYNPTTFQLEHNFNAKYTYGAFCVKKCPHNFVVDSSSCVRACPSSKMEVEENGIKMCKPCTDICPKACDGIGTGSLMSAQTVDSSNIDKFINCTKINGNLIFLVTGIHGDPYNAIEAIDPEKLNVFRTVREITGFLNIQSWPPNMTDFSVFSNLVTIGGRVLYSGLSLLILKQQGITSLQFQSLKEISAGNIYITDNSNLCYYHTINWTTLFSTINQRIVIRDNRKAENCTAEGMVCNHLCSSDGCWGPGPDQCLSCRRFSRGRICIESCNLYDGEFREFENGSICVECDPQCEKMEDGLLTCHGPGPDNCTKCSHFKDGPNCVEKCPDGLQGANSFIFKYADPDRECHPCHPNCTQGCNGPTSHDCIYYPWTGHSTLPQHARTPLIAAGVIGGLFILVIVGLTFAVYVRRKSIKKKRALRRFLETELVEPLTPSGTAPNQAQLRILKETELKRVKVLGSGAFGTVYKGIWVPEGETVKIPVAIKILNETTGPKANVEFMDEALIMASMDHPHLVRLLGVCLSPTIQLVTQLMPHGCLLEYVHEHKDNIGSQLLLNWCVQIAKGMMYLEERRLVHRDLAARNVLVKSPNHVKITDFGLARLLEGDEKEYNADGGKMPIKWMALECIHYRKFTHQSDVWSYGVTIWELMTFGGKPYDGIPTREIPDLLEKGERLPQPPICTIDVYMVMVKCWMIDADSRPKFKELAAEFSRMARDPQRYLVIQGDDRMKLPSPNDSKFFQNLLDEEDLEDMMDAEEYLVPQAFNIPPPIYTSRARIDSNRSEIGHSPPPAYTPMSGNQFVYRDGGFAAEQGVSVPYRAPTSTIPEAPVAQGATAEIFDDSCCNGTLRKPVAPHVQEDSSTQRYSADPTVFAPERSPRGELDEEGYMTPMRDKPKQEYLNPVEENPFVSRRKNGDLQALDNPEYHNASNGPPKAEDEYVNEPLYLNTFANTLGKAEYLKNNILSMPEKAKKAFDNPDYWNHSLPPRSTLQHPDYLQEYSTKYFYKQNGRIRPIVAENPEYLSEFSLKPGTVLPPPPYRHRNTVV
Serine/threonine-protein kinase PAK 4 (Homo sapiens), sequence (O96013 whole entry, looked up): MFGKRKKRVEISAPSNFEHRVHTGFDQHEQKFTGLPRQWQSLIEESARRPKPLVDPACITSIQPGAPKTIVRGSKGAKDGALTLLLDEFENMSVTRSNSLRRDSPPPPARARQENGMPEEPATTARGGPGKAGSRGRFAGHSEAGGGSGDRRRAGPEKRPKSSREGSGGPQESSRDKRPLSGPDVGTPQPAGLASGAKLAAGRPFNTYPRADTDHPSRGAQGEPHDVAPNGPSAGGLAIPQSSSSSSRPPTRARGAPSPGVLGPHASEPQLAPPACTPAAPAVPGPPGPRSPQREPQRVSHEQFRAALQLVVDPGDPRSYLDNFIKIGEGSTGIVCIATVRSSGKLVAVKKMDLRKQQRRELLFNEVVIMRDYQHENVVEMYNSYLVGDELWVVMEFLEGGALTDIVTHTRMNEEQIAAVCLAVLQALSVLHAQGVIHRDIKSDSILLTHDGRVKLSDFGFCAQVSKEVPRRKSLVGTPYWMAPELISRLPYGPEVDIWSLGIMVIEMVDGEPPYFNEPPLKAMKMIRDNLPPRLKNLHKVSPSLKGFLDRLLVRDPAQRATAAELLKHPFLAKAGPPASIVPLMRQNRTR

Question: With `O=C(Cn1c(=O)ccc2cc(C(F)(F)F)ccc21)Nc1scc(Br)c1-c1ncn[nH]1` as the molecule, how does the EC50 (Cortical neurone) read?
Answer: 2900 nM

Question: And the inhibition [1]?
Answer: 8%

Question: And the Papp A→B at 2 h, 5 µM [2]?
Answer: 3.62 ×10⁻⁶ cm/s

Question: What about the inhibition [3] of the same molecule?
Answer: -3%

Question: What about the IC50 [4] of the same molecule?
Answer: 9 nM

Question: And the inhibition [5]?
Answer: 10%

Question: And the Kp [6]?
Answer: 0.7

Question: And the inhibition [7]?
Answer: 0%

Question: And the inhibition [8]?
Answer: 4%

Question: What about the inhibition [9] of the same molecule?
Answer: 5%

Question: And the IC50 [10]?
Answer: > 50000 nM

Question: What about the IC50 [11] of the same molecule?
Answer: > 50000 nM

Question: What about the inhibition [12] of the same molecule?
Answer: 0%

Question: And the inhibition [13]?
Answer: 10%

Question: What about the remaining at 0.5 h, 1 µM [14] of the same molecule?
Answer: 58%

Question: And the inhibition [15]?
Answer: 7%

Question: What about the inhibition [16] of the same molecule?
Answer: -2%

Question: What about the inhibition [17] of the same molecule?
Answer: 15%

Question: What about the inhibition [18] of the same molecule?
Answer: 13%

Question: What about the IC50 [19] of the same molecule?
Answer: 5 nM

Question: And the half-life [20]?
Answer: 4.6 min

Question: And the remaining at 0.5 h, 1 µM [21]?
Answer: 35%

Question: What about the inhibition [22] of the same molecule?
Answer: 0%

Question: And the inhibition [23]?
Answer: -8%

Question: And the inhibition [24]?
Answer: 11%

Question: What about the inhibition [25] of the same molecule?
Answer: -5%

Question: What about the inhibition [26] of the same molecule?
Answer: 11%

Question: And the efflux ratio at 2 h, 5 µM (MDR1)?
Answer: 0.61

Question: And the inhibition [27]?
Answer: 3%

Question: And the AUC [28]?
Answer: 235 ng·h/mL

Question: And the inhibition [29]?
Answer: 96%

Question: What about the inhibition [30] of the same molecule?
Answer: 5%

Question: What about the IC50 [31] of the same molecule?
Answer: 2 nM

Question: What about the inhibition [32] of the same molecule?
Answer: 2%

Question: What about the inhibition [33] of the same molecule?
Answer: 4%

Question: What about the inhibition [34] of the same molecule?
Answer: 4%

Question: What about the inhibition [35] of the same molecule?
Answer: 2%

Question: And the inhibition [36]?
Answer: -2%

Question: And the inhibition [37]?
Answer: 5%

Question: And the remaining at 0.5 h, 1 µM [38]?
Answer: 67%

Question: And the F (Rattus norvegicus [39])?
Answer: 34%

Question: And the inhibition [40]?
Answer: 6%

Question: And the inhibition [41]?
Answer: 3%

Question: And the inhibition [42]?
Answer: 4%

Question: What about the inhibition [43] of the same molecule?
Answer: 10%

Question: And the inhibition [44]?
Answer: -2%

Question: And the inhibition [45]?
Answer: 4%

Question: And the inhibition [46]?
Answer: -7%

Question: What about the inhibition [47] of the same molecule?
Answer: 1%

Question: And the inhibition [48]?
Answer: 0%

Question: And the AUC (Rattus norvegicus [49])?
Answer: 1310 ng·h/mL

Question: And the inhibition [50]?
Answer: 2%
